Measurements as given in ChEMBL document CHEMBL1687781, “Comparative biochemical and computational study of the role of naturally occurring mutations at Ambler positions 104 and 170 in GES β-lactamases” (Antimicrob Agents Chemother, 2010).
In brackets after ≈: the same amount, converted by molar mass.

Tests used:
[1] = Ratio of Kcat to Km for Beta-lactamase GES-7 K104, G170 mutant
How it was run: (§1)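 Purified GES enzymes, released by mild sonication in 20 mM Tris pH 8.0, then Q-Sepharose and S-Sepharose chromatography, >95% pure by SDS-PAGE, in 50 mM KPi pH 7.6. Protein measured by Bradford. β-Lactam substrates hydrolysed at various concentrations, 25°C, in 50 mM NaCl, 50 mM MOPS pH 7.0.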

[2] = Activity of Beta-lactamase GES-13 K104, N170 mutant; how it was run: as §1
[3] = Activity of Beta-lactamase GES-6 K104, S170 mutant; how it was run: as §1
[4] = Activity of Beta-lactamase GES-1 E104, G170 mutant; how it was run: as §1
[5] = Activity of Beta-lactamase GES-7 K104, G170 mutant; how it was run: as §1
[6] = Ratio of Kcat to Km for Beta-lactamase GES-2 E104, N170 mutant; how it was run: as §1
[7] = Ratio of Kcat to Km for Beta-lactamase GES-6 K104, S170 mutant; how it was run: as §1
[8] = Ratio of Kcat to Km for Beta-lactamase GES-13 K104, N170 mutant; how it was run: as §1
[9] = Activity of Beta-lactamase GES-2 E104, N170 mutant; how it was run: as §1
[10] = Ratio of Kcat to Km for Beta-lactamase GES-5 E104, S170 mutant; how it was run: as §1
[11] = Activity of Beta-lactamase GES-5 E104, S170 mutant; how it was run: as §1
[12] = Ratio of Kcat to Km for Beta-lactamase GES-1 E104, G170 mutant; how it was run: as §1
Escherichia coli [13] = test: Antimicrobial activity against Escherichia coli DH5[alpha] transformed with pAC-ges1 plasmid encoding Beta-lactamase GES-7 K104, G170 mutant by Etest method; type: functional
Escherichia coli [14] = test: Antimicrobial activity against Escherichia coli DH5[alpha] transformed with pAC-ges1 plasmid encoding Beta-lactamase GES-6 K104, S170 mutant by Etest method; type: functional
Escherichia coli [15] = test: Antimicrobial activity against Escherichia coli DH5[alpha] transformed with pAC-ges1 plasmid encoding Beta-lactamase GES-2 E104, N170 mutant by Etest method; type: functional
Escherichia coli [16] = test: Antimicrobial activity against Escherichia coli DH5[alpha] transformed with pAC-ges1 plasmid encoding Beta-lactamase GES-5 E104, S170 mutant by Etest method; type: functional
Escherichia coli [17] = test: Antimicrobial activity against Escherichia coli DH5[alpha] transformed with pAC-ges1 plasmid encoding Beta-lactamase GES-13 K104, N170 mutant by Etest method; type: functional
Escherichia coli [18] = test: Antimicrobial activity against Escherichia coli DH5[alpha] transformed with pAC-ges1 plasmid encoding Beta-lactamase GES-1 E104, G170 mutant by Etest method; type: functional
Escherichia coli [19] = test: Antimicrobial activity against Escherichia coli DH5[alpha] by Etest method; type: functional
[20] = Inhibition of Beta-lactamase GES-7 K104, G170 mutant preincubated for 5 mins before substrate addition using cephalothin substrate by spectrophotometry
[21] = Inhibition of Beta-lactamase GES-5 E104, S170 mutant preincubated for 5 mins before substrate addition using cephalothin substrate by spectrophotometry
[22] = Inhibition of Beta-lactamase GES-6 K104, S170 mutant preincubated for 5 mins before substrate addition using cephalothin substrate by spectrophotometry
[23] = Inhibition of Beta-lactamase GES-2 E104, N170 mutant preincubated for 5 mins before substrate addition using cephalothin substrate by spectrophotometry
[24] = Inhibition of Beta-lactamase GES-1 E104, G170 mutant preincubated for 5 mins before substrate addition using cephalothin substrate by spectrophotometry
[25] = Inhibition of Beta-lactamase GES-13 K104, N170 mutant preincubated for 5 mins before substrate addition using cephalothin substrate by spectrophotometry

Row | SMILES | kcat/Km [1] [M⁻¹ s⁻¹] | Km [2] [µM] | kcat [2] [s⁻¹] | Km [3] [µM] | kcat [3] [s⁻¹] | Km [4] [µM] | kcat [4] [s⁻¹] | Km [5] [µM] | kcat/Km [7] [M⁻¹ s⁻¹] | kcat/Km [8] [M⁻¹ s⁻¹] | kcat/Km [10] [M⁻¹ s⁻¹] | Km [11] [µM] | kcat [11] [s⁻¹] | MIC (Escherichia coli [13]) [µg/mL] | MIC (Escherichia coli [14]) [µg/mL] | MIC (Escherichia coli [15]) [µg/mL] | MIC (Escherichia coli [16]) [µg/mL] | MIC (Escherichia coli [17]) [µg/mL] | MIC (Escherichia coli [18]) [µg/mL] | MIC (Escherichia coli [19]) [µg/mL] | other results
1 | CC1(C)S[C@@H]2[C@H](NC(=O)Cc3ccccc3)C(=O)N2[C@H]1C(=O)O | 360000 | 139 | 13.5 | 64.2 | 27.2 | 120 | 30.5 | 39 | 420000 | 100000 | 320000 | 88.9 | 28.6 |  |  |  |  |  |  |  | kcat [5]: 14.2 s⁻¹; kcat/Km [6]: 70000 M⁻¹ s⁻¹; Km [9]: 87.6 µM; kcat [9]: 5.75 s⁻¹; kcat/Km [12]: 260000 M⁻¹ s⁻¹
2 | CC1(C)S[C@@H]2[C@H](NC(=O)[C@H](N)c3ccccc3)C(=O)N2[C@H]1C(=O)O [AMPICILLIN] |  |  |  |  |  |  |  |  |  |  |  |  |  | > 256 | > 256 | > 256 | > 256 | > 256 | > 256 |  | 
3 | C[C@H]1[C@H](NC(=O)/C(=N\OC(C)(C)C(=O)O)c2csc(N)n2)C(=O)N1S(=O)(=O)O [AZTREONAM] | 190000 | 405 | 35.6 |  |  |  |  | 241 |  | 90000 |  |  |  | 2 (≈ 4.59 µM) | 0.094 (≈ 0.216 µM) | 0.032 (≈ 0.0735 µM) | 0.032 (≈ 0.0735 µM) | 2 (≈ 4.59 µM) | 0.094 (≈ 0.216 µM) |  | kcat [5]: 45.5 s⁻¹
4 | CO/N=C(\C(=O)N[C@@H]1C(=O)N2C(C(=O)O)=C(COC(C)=O)CS[C@H]12)c1csc(N)n1 [CEFOTAXIME] | 380000 | 63.4 | 69 | 95.6 | 5.1 | 152 | 56.8 | 81.6 | 50000 | 1.09e+06 | 30000 | 133 | 3.55 | 1.5 (≈ 3.29 µM) | 0.125 (≈ 0.274 µM) | 0.75 (≈ 1.65 µM) | 0.125 (≈ 0.274 µM) | 3 (≈ 6.59 µM) | 1 (≈ 2.2 µM) | 0.032 (≈ 0.0703 µM) | kcat [5]: 31.4 s⁻¹; kcat/Km [6]: 140000 M⁻¹ s⁻¹; Km [9]: 261 µM; kcat [9]: 37.2 s⁻¹; kcat/Km [12]: 370000 M⁻¹ s⁻¹
5 | CO[C@@]1(NC(=O)Cc2cccs2)C(=O)N2C(C(=O)O)=C(COC(N)=O)CS[C@@H]21 [CEFOXITIN] |  |  |  | 82.3 | 12.1 |  |  |  | 150000 |  | 30000 | 221 | 7.5 | 3 (≈ 7.02 µM) | 48 (≈ 112 µM) | 3 (≈ 7.02 µM) | 16 (≈ 37.4 µM) | 3 (≈ 7.02 µM) | 3 (≈ 7.02 µM) | 2 (≈ 4.68 µM) | 
6 | CC(C)(O/N=C(\C(=O)N[C@@H]1C(=O)N2C(C(=O)[O-])=C(C[n+]3ccccc3)CS[C@H]12)c1csc(N)n1)C(=O)O [CEFTAZIDIME] | 1.9e+06 | 229 | 30.4 | 149 | 9.3 | 137 | 10.5 | 69.2 | 63000 | 130000 | 2000 | 135 | 0.24 | > 256 | 4 (≈ 7.32 µM) | 0.5 (≈ 0.915 µM) | 0.75 (≈ 1.37 µM) | 32 (≈ 58.5 µM) | 8 (≈ 14.6 µM) | 0.12 (≈ 0.22 µM) | kcat [5]: 132 s⁻¹; kcat/Km [6]: 2000 M⁻¹ s⁻¹; Km [9]: 98.2 µM; kcat [9]: 0.21 s⁻¹; kcat/Km [12]: 77000 M⁻¹ s⁻¹
7 | O=C(O)[C@H]1/C(=C/CO)O[C@@H]2CC(=O)N21 [CLAVULANIC ACID] |  |  |  |  |  |  |  |  |  |  |  |  |  |  |  |  |  |  |  |  | IC50 [20]: 800 nM; IC50 [21]: 500 nM; IC50 [22]: 1700 nM; IC50 [23]: 80 nM; IC50 [24]: 100 nM; IC50 [25]: 90 nM
8 | C[C@@H](O)[C@H]1C(=O)N2C(C(=O)O)=C(SCCNC=N)C[C@H]12 [IMIPENEM ANHYDROUS] |  | 3.1 | 0.009 | 3.92 | 0.166 | 1.2 | 0.006 |  | 42000 | 3000 | 260000 | 1.27 | 0.332 | 0.125 (≈ 0.418 µM) | 0.5 (≈ 1.67 µM) | 0.5 (≈ 1.67 µM) | 1.5 (≈ 5.01 µM) | 0.25 (≈ 0.835 µM) | 0.25 (≈ 0.835 µM) | 0.064 (≈ 0.214 µM) | kcat/Km [6]: 20000 M⁻¹ s⁻¹; Km [9]: 0.87 µM; kcat [9]: 0.016 s⁻¹; kcat/Km [12]: 5000 M⁻¹ s⁻¹
9 | C[C@@H](O)[C@H]1C(=O)N2C(C(=O)O)=C(S[C@@H]3CN[C@H](C(=O)N(C)C)C3)[C@H](C)[C@H]12 [MEROPENEM] |  |  |  |  |  |  |  |  |  |  |  |  |  | 0.016 (≈ 0.0417 µM) | 0.047 (≈ 0.123 µM) | 0.032 (≈ 0.0834 µM) | 0.094 (≈ 0.245 µM) | 0.023 (≈ 0.06 µM) | 0.016 (≈ 0.0417 µM) | 0.008 (≈ 0.0209 µM) | 
10 | CC1(C)[C@H](C(=O)O)N2C(=O)C[C@H]2S1(=O)=O [SULBACTAM] |  |  |  |  |  |  |  |  |  |  |  |  |  |  |  |  |  |  |  |  | IC50 [21]: 4500 nM; IC50 [22]: 8000 nM; IC50 [23]: 500 nM; IC50 [24]: 1500 nM; IC50 [25]: 300 nM
11 | C[C@]1(Cn2ccnn2)[C@H](C(=O)O)N2C(=O)C[C@H]2S1(=O)=O [TAZOBACTAM] |  |  |  |  |  |  |  |  |  |  |  |  |  |  |  |  |  |  |  |  | IC50 [20]: 60 nM; IC50 [21]: 500 nM; IC50 [22]: 500 nM; IC50 [23]: 30 nM; IC50 [24]: 30 nM; IC50 [25]: 40 nM
